{
  "source": "paper PMC5362268",
  "about": "(Cell, 2017)",
  "key": {"KRAS^G12D-GppNHp": {"biological_target": "KRAS^G12D-GppNHp (Homo sapiens, UniProt P01116, G12D)", "test": "Microscale thermophoresis", "type": "binding", "settings": "selectivity panel", "in_short": "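To strip endogenous nucleotide, KRAS G12D (250 μM) in 25 mM HEPES, 100 mM NaCl, 20 mM EDTA and 1 mM GppNHp was shaken at 220 rpm, 30 °C, before MST.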"}, "[1]": {"system": "pERK and pAKT in BRAF-CAAX-containing MEFs", "test": "Western blots of mouse embryo fibroblasts", "type": "cell-based", "settings": "compared with Kras MEFs", "in_short": "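MEFs seeded at 0.25 million/well in DMEM with Glutamax, 10% heat-inactivated FBS and P/S. Serum-starved 24 h, then given test compound in serum-free medium; EGF 10 ng/ml for 15 min where indicated. Band intensities background-subtracted; pERK and pAKT expressed as (phospho/tubulin)/(total/tubulin) and normalised to DMSO.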"}, "SW480 (KRAS^G12V)": {"system": "SW480 (KRAS^G12V)", "test": "Multicellular tumor spheroids", "type": "cell-based, human", "settings": "low-adherence plates, 72 h"}, "[2]": {"system": "T-ALL cells with wild-type NRAS", "test": "Viability of primary T-ALL patient samples", "type": "cell-based, human", "settings": "5 μM, 72 h, four patient samples", "in_short": "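Primary T-ALL lymphoblasts, 250,000 per well in 24-well plates, in triplicate. Treated with DMSO vehicle or test compound across 1 to 5 μM for 72 h. Viability by flow-based kit with counting beads, gating out GFP+ stromal cells and PI+ dead cells and particles.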"}, "[3]": {"system": "pERK and pAKT in BJeLR (HRAS^V12) cells", "test": "Western blots of RAS signaling", "type": "cell-based, human", "in_short": "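Cells seeded 16 h before use in DMEM with 10% or 2% FBS plus P/S. Compound added in serum-free DMEM or DMEM 2% FBS for the indicated times. Lysis in HEPES pH 7.4 buffer with phosphatase and protease inhibitors; SDS-PAGE, PVDF transfer, Li-COR blocking, primary antibodies (1:1000) overnight at 4 °C.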"}, "KRAS^G12D D38A": {"biological_target": "KRAS^G12D D38A (Homo sapiens, UniProt P01116, D38A/G12D)", "test": "MST, D38A point mutant", "type": "binding", "settings": "compared with KRAS^G12D"}, "[4]": {"system": "CRAF-bound RAS in BJeLR cells", "test": "Cell-based RAS pulldown", "parameters": "species or system human", "in_short": "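BJeLR cells seeded 16 h before use in DMEM with 10% FBS. Medium then replaced with serum-free medium containing the test compound or a reference inhibitor (from 10 mM DMSO stocks), 24 h. c-RAF bound to RAS proteins was determined by pulldown.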"}, "HT-1080 cells": {"system": "HT-1080 cells", "test": "Caspase 3/7 activation assay", "type": "cell-based, human", "settings": "24 h; compared with staurosporine", "in_short": "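HT-1080 cells seeded at 1,000 cells/well in 384-well plates. After 16 h, test compound was added as a dilution series, made from 50 mM DMSO stocks and transferred into assay wells at 1:5 dilution.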"}, "[5]": {"system": "phosphorylated ERK in MDA-MB-231 xenograft", "test": "Pharmacodynamic study using MDA-MB-231 cells", "type": "in vivo, mouse", "settings": "30 mg/kg IP once per day for 6 d, vs vehicle", "in_short": "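Eight-week-old athymic nude mice received 8 million MDA-MB-231 cells subcutaneously. After 4 d they were grouped at ~128 mm³ tumours and dosed IP once daily for 6 d with 30 mg/kg in 5% DMSO HBSS pH 4, or with that vehicle. Tumours were then analysed for phosphorylated ERK.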"}, "[6]": {"system": "pERK and pAKT in Hras^−/−; Nras^−/−; Kras^flox/flox MEFs", "test": "Western blots of mouse embryo fibroblasts", "type": "cell-based", "settings": "treatment for 0.6 h, 1 h or 16 h, EGF stimulated", "in_short": "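MEFs seeded at 0.25 million/well in DMEM with Glutamax, 10% heat-inactivated FBS and P/S, grown to 80% confluence, then serum-starved 24 h. Serum-free treatment with 5 μM test compound for 35 min or 1 h, or 2 μM for 16 h, then EGF 10 ng/ml for 15 min. Quantified as (phospho/tubulin)/(total/tubulin), normalised to DMSO.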"}, "[7]": {"system": "Kras^lox/lox, Hras^−/−, Nras^−/− RERTn^ert/ert MEFs", "test": "MEF cell number after treatment", "type": "cell-based, mouse", "settings": "6-well, 24 h treatment", "in_short": "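6-well format: 200,000 cells/well seeded 16 h beforehand. Medium replaced with medium containing test compound (from 10 mM DMSO stocks) at indicated concentrations. After 24 h, cells trypsinized and counted by Trypan Blue exclusion (Vi-Cell).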"}, "KP^f/fC mice": {"system": "KP^f/fC mice", "test": "Toxicity in KP^f/fC mouse study", "type": "in vivo", "settings": "30 mg/kg IP once daily"}, "[8]": {"test": "Solubility of compound 3144", "type": "physicochemical"}, "RALA-GTP in BJeLR cells": {"system": "RALA-GTP in BJeLR cells", "test": "RALA activation assay", "type": "cell-based, human", "in_short": "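BJeLR cells seeded 16 h before use in DMEM with 2% FBS, then given medium with test compound (from 10 mM DMSO stock) for 6 h. Cells washed twice with ice-cold 25 mM Tris, 100 mM NaCl, 1 mM TCEP, 5 mM MgCl2, 0.1% Tween-20 with protease inhibitor. RALA-GTP pulled down on beads, eluted in SDS buffer and blotted.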"}, "DLD-1 cells": {"system": "DLD-1 cells", "test": "Pan-RAS siRNA knockdown and viability", "type": "cell-based, human", "settings": "24 h", "in_short": "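DLD-1 cells reverse-transfected in 6-well plates with siRNA pools against HRAS, KRAS and NRAS, or a non-targeting pool. Cells then re-suspended in serum-free RPMI and seeded at 10,000 cells/well in 384-well plates overnight. Dilution series added from 10× stocks in serum-free Opti-mem; 24 h incubation; viability by CellTiter-Glo.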"}, "KRAS^wt": {"biological_target": "KRAS^wt (Homo sapiens, UniProt P01116)", "test": "MST with RAS GTPases", "type": "binding", "settings": "selectivity panel, GppNHp-loaded"}, "GDP complex of KRAS^G12D": {"biological_target": "GDP complex of KRAS^G12D (Homo sapiens, UniProt P01116, G12D)", "test": "MST, GDP-bound KRAS^G12D", "type": "binding", "settings": "compared with GppNHp-bound KRAS^G12D"}},
  "data": [
    {"smiles": "NC1(C(=O)NCCCn2cc(-c3ccc(OC(F)(F)F)cc3)c3cc(CN4CCN(Cc5c(Cl)cccc5Cl)CC4)ccc32)CCNCC1", "note": "[compound 3144, 4-amino-N-(3-(5-((4-(2,6-dichlorobenzyl)piperazin-1-yl)methyl)-3-(4-(trifluoromethoxy)phenyl)-1H-indol-1-yl)propyl)piperidine-4-carboxamide]", "values": [
      {"measurement": "binding by MST", "setting": "KRAS^G12D-GppNHp", "result": "detected binding"},
      {"measurement": "pERK and pAKT abundance", "setting": "[1]", "result": "more resistant"},
      {"measurement": "spheroid size", "setting": "SW480 (KRAS^G12V)", "result": "decreased in size in a dose-dependent manner"},
      {"measurement": "effect on viability", "setting": "[2]", "result": "no observable effect on viability"},
      {"measurement": "EGF-induced pAKT and pERK abundance", "setting": "[3]", "result": "suppressed to a degree"},
      {"measurement": "pERK and pAKT abundance", "setting": "[3]", "result": "somewhat decreased"},
      {"measurement": "binding affinity to D38A mutant", "setting": "KRAS^G12D D38A", "result": "reduced binding affinity"},
      {"measurement": "CRAF-bound RAS", "setting": "[4]", "result": "decreased"},
      {"measurement": "caspase activity", "setting": "HT-1080 cells", "result": "induced caspase activity to a similar level as staurosporine"},
      {"measurement": "tumor pERK levels", "setting": "[5]", "result": "somewhat decreased"},
      {"measurement": "pERK and pAKT abundance", "setting": "[6]", "result": "moderately decreased"},
      {"measurement": "concentrations not reducing the number of MEFs below the starting number", "setting": "[7]", "result": "below 3 μM"},
      {"measurement": "toxicity", "setting": "KP^f/fC mice", "result": "Toxicity was observed"},
      {"measurement": "concentration without visible precipitation", "setting": "[8]; aqueous buffers (e.g., phosphate buffered saline), room temperature, 1.5% DMSO", "result": "≥ 250", "unit": "µM"},
      {"measurement": "solubility", "setting": "[8]; aqueous solutions, aqueous buffer, kinetic from dmso stock", "result": 5, "unit": "µM"},
      {"measurement": "RALA-GTP", "setting": "RALA-GTP in BJeLR cells", "result": "decreased"},
      {"measurement": "concentration up to which cells were resistant", "setting": "DLD-1 cells; DLD-1 (KRAS^G13D), high cell density, no RAS knockdown", "result": "> 20", "unit": "µM"},
      {"measurement": "effect of combined HRAS, NRAS and KRAS knockdown on compound lethality", "setting": "DLD-1 cells; si-panRAS vs non-targeting siRNA, CellTiter-Glo", "result": "sensitization"},
      {"measurement": "binding by MST", "setting": "KRAS^wt", "result": "detected binding"},
      {"measurement": "affinity for the GDP complex", "setting": "GDP complex of KRAS^G12D", "result": "reduced affinity"}
    ]}
  ]
}
